Screens deposited in PubChem BioAssay by SRMLSC.
H69AR inhibit – proliferation blockers of H69AR lung cancer cells, primary screen, cell-based, human, 86K library; H69AR lung tumor viability, ATP luminescence, 72 h; active compounds read low; viability, % at 10 µM; 85,000 tested, 6% active;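 active means viability at or below 40%; inactive means viability above 40%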;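 further: multidrug resistant small cell line overexpressing MRP-1 efflux transporter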
PTEN del growth – growth suppression of PTEN-null HCT116, primary screen, cell-based, CellTiter-Glo. 140,000 tested, 1.2% active. viability, % at 10 µM. HCT116 PTEN-null viability, 60 h; active compounds read low;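 active means viability at or below a set limit, 4 SD under the median of all tested compounds, cut at about 3.7% in these data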;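 further: PTEN knockout HCT116 line with beta catenin targeted HCT116 as companion control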
HCT116 bCat-KO – primary screen for growth suppressors in beta-catenin knockout HCT116 cells (colon tumor, human); HCT116 beta-catenin knockout viability, CellTiter-Glo, 60 h; active compounds read low; viability, % at 10 µM; 140,000 tested, 1.5% active;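 active means viability at or under a set limit, the compound median less 4 SD, cut at about 6% in these data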
HUVEC prolif 384 – inhibitors of HUVEC proliferation, primary screen, cell-based, 384-well; CellTiter-Glo luminescence, 72 h; active compounds read low; viability, % at 10 µM (by protocol); 86,000 tested, 1.1% active;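 active means viability at or below 30%; inactive means viability above 30%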
Fibroblast inh – antiproliferative effect on LL 47 fibroblasts – human, LL 47 cells, CellTiter-Glo luminescence, primary screen; LL 47 human lung fibroblast viability, ATP luminescence; active compounds read low; viability, % at 10 µM; 85,000 tested, 1.1% active; AID 719, 2007;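 active means viability at or below 50% in the single dose screen; inactive means viability above 50%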;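 further: compound exposure lasted 72 h before the ATP readout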
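Material: human lung fibroblast line LL 47, low passage; Evaluation: viability percentage against median untreated-cell control; Buffer or medium: 15% FBS in IMEM; Incubation: 72 h compound exposure at 37 °C after overnight plating; Dosing: 0.1% DMSO in all compound wells; Measured by: CellTiter-Glo luminescence.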
Hits are given with their value; i = inactive; nt = no result shown. The sample as a whole holds a higher share of hits than the screen did.

SMILES	H69AR inhibit	PTEN del growth	HCT116 bCat-KO	HUVEC prolif 384	Fibroblast inh
O=S(=O)(c1ccc(S(=O)(=O)N2CCCC3(CCCCC3)C2)cc1)N1CCCCC1	34.6	i	i	i	i
O=C(N/N=C/c1ccc(O)c(O)c1)c1ccc(CSc2cccc3cccnc23)cc1	40	i	i	i	i
C#CC(=O)N(c1ccc(OC)c(OC)c1)C(C(=O)NC1CCCC1)c1cccs1 (stereo not drawn)	nt	1.7	1.3	nt	nt
Cc1nn(CC(O)Cn2c3c(c4ccccc42)CCN(C)C3=O)c(C)c1Br (stereo not drawn)	37.9	i	i	i	i
Cc1ccc2nc(C)cc(Nc3ccc4c(c3)OCCO4)c2c1	nt	i	i	nt	nt
CCOC(=O)c1cnc(-n2nc(C)cc2C)nc1Nc1ccc(C)cc1	nt	i	i	nt	nt
Cc1ccc2cc(CN(CCN3CCCC3)C(=O)Nc3ccc(F)cc3)c(=O)[nH]c2c1C	37.7	i	i	i	i
COc1ccc(Nc2nnc(SCC(=O)/C=C3/N(C)c4ccccc4C3(C)C)s2)cc1	nt	i	i	nt	nt
O=C(N/N=C/C=C\c1ccccc1[N+](=O)[O-])c1cccs1	nt	i	i	nt	nt
CN(C)c1ccc(/C=C/c2cc[n+](C)cc2)cc1	i	i	i	i	i
CC(C)NC(=O)CC(c1ccccc1)c1cc(Br)ccc1O (stereo not drawn)	i	i	i	i	i
COc1ccc(-c2cc(-c3ccccc3O)[nH]n2)cc1	12.9	i	i	i	i
CS(=O)(=O)c1ccc2nc(NC(=O)Cc3ccccc3)sc2c1	i	nt	nt	i	i
O=C(CSc1ncnc2c1nnn2-c1ccc(F)cc1)NCC1CCCO1 (stereo not drawn)	i	i	5.8	i	i
O=C1c2[nH]nc(-c3ccccc3O)c2C(c2cccc(Cl)c2)N1Cc1ccco1 (stereo not drawn)	0.8	i	i	4.9	i
COc1ccc(/C=N/NC(=O)COc2ccccc2-c2ccccc2)cc1	nt	i	i	nt	nt
CCN(CC)C(=O)NC(c1ccc(C)c(F)c1)C(Cl)(Cl)Cl (stereo not drawn)	nt	i	i	nt	nt
COc1ccc(CCNC(=O)Cn2c(=O)cnc3ccccc32)cc1	25	i	i	i	i
O=C(Nc1ccccc1NC(=O)c1c(F)c(F)c(F)c(F)c1F)c1c(F)c(F)c(F)c(F)c1F	i	2.6	2.4	i	i
S=C(Nc1ccc(Cl)c(Cl)c1)NC1CCN(Cc2ccccc2)CC1	nt	i	3.8	nt	nt
CCc1ccc2[nH]c(=O)c(CN(Cc3ccccc3)C(=O)Nc3ccccc3OC)cc2c1	39	i	i	i	49
OC(COC(c1ccc(Cl)cc1)c1ccc(Cl)cc1)CN1CCc2ccccc2C1 (stereo not drawn)	nt	i	i	nt	nt
Cc1nnc(SCC(=O)Nc2ccccc2C(=O)NC2CC2)s1	nt	i	i	nt	nt
Cc1ccc(NC(=O)CSc2nnc(-c3ccco3)c(-c3ccco3)n2)cc1	26	i	i	i	i
c1ccc(CSc2nnc(-c3cccnc3)o2)cc1	34	i	i	i	i
SMILES	H69AR inhibit	PTEN del growth	HCT116 bCat-KO	HUVEC prolif 384	Fibroblast inh
CCOc1ccc(OCC)c(NC(=O)C2CCCN(c3nc(C)cc(C)n3)C2)c1 (stereo not drawn)	nt	i	i	i	i
Cc1ccc(C(C)C)c(OCc2ccc(C(=O)N/N=C/c3ccc(O)c(O)c3)cc2)c1	nt	i	i	nt	nt
O=c1[nH]c(=O)n(Cc2ccccc2)c2nc(-c3ccco3)cc(C(F)(F)F)c12	31.1	i	i	i	i
Cc1cc(C)cc(NCCC#N)c1	nt	i	i	nt	nt
COCc1nnc(NC(=O)c2ccc(S(=O)(=O)N3CCCCCC3)cc2)o1	i	i	i	i	i
Brc1ccc2[nH]c3c(N4CCc5ccccc5C4)ncnc3c2c1	6.3	i	i	i	i
COC(=O)CSC1=C(C#N)C(c2ccccc2)CC(=O)N1 (stereo not drawn)	i	i	i	i	i
CCc1cccc(C)c1NC(=O)CSc1nnc(CCCOc2ccc(Cl)cc2Cl)n1C	nt	i	i	nt	nt
O=C(N1CCN(c2ccccn2)CC1)N1c2ccccc2Sc2ccccc21	34	i	i	26	i
CCOC(=O)c1sc(NC(C)=O)nc1-c1ccccc1	i	i	i	i	i
